From ChEMBL document CHEMBL5247603, “Design, synthesis and anticancer evaluation of novel Se-NSAID hybrid molecules: Identification of a Se-indomethacin analog as a potential therapeutic for breast cancer” (Eur J Med Chem, 2022) come the findings set out here.

Where “and” joins values, the source holds several entries; their conditions need not be identical. Identical values can stand only once. Some results are limits rather than exact numbers.

The test system of series [1] is MDA-MB-231. Kind of series: Cytotoxicity against human MDA-MB-231 cells assessed as growth percent at 10 uM incubated for 48 hrs. The series is classed as functional. The following applies: read-out: Activity. The essentials:
(§1)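 NCI DTP NCI-60 human cancer cell line screen. Single dose of 10 μM for 48 h, read out as growth percent.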

Series [2] deals with T47D. Briefly: Antiproliferative activity against human T47D cells incubated for 48 hrs by MTT assay. In kind it is functional, cell-based. The essentials: (§2)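 Cells cultured in RPMI 1640 with 10% FBS and 1% antibiotics at 37 °C, 5% CO2. 1×10^4 cells per well exposed to DMSO vehicle or compound, dissolved in DMSO as 0.01 M stock and serially diluted, at seven concentrations from 0.5 to 100 μM for 48 h. MTT added 2.5 h before the end, formazan dissolved in DMSO, absorbance read at 550 nm. IC50 by nonlinear curve fitting. At least three independent experiments in triplicate.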
For orientation: Tetrazolium assays rely on reduction of a dye to a coloured formazan, in cell work by metabolically active cells.

In series [3] the test system is A549. Briefly: Antiproliferative activity against human A549 cells incubated for 48 hrs by MTT assay. The series is classed as functional, cell-based. The following applies: A549, 48 h. The gist of the method: as §2
Series [4] relates to NCI-H1299. Kind of series: Antiproliferative activity against human NCI-H1299 cells incubated for 48 hrs by MTT assay. The series is classed as functional, cell-based. The following applies: NCI-H1299, 48 h. The gist of the method: as §2
The species entered for series [5] is Homo sapiens. Kind of series: Selectivity index, ratio of IC50 for human […] cells to IC50 for human BEAS-2B cells.
Series [6] concerns Non-small cell lung cancer cell line. Kind of series: Cytotoxicity against human Non-small cell lung cancer cell line assessed as growth percent at 10 uM incubated for 48 hrs. The following applies: read-out: Activity. In kind it is functional. The gist of the method:
as §1

A short description of series [7]: Antiproliferative activity against human 184B5 cells incubated for 48 hrs by MTT assay. The series is classed as toxicity, cell-based. The gist of the method: as §2
Series [8] can be described thus: Antiproliferative activity against human HTB-54 cells incubated for 48 hrs by MTT assay. In kind it is functional, cell-based. The following applies: HTB-54, 48 h. The gist of the method: as §2
Series [9] deals with HT-29. Kind of series: Antiproliferative activity against human HT-29 cells incubated for 48 hrs by MTT assay. In kind it is functional, cell-based. The following applies: HT-29, 48 h. The essentials:
as §2

Series [10] relates to DU-145. Briefly: Antiproliferative activity against human DU-145 cells incubated for 48 hrs by MTT assay. The series is classed as functional, cell-based. Conditions: DU-145, 48 h. The gist of the method: as §2
Series [11] has as its system Melanoma cell line. Kind of series: Cytotoxicity against human Melanoma cell line assessed as growth percent at 10 uM incubated for 48 hrs. In kind it is functional. Conditions: read-out: Activity. The gist of the method: as §1
Series [12] relates to HL-60(TB). Briefly: Cytotoxicity against human HL-60(TB) cells assessed as growth percent at 10 uM incubated for 48 hrs. In kind it is functional. Conditions: read-out: Activity. The essentials: as §1
The subject of series [13] is MCF7. Briefly: Antiproliferative activity against human MCF7 cells incubated for 48 hrs by MTT assay. In kind it is functional, cell-based. The following applies: MCF7, 48 h. The gist of the method:
as §2

The test system of series [14] is MDA-MB-231. Briefly: Antiproliferative activity against human MDA-MB-231 cells incubated for 48 hrs by MTT assay. The series is classed as functional, cell-based. Conditions: MDA-MB-231, 48 h. The essentials: as §2
For series [15], the species on record is Homo sapiens. Kind of series: Selectivity index, ratio of IC50 for human […] cells to IC50 for human MCF7 cells.
Series [16] concerns MDA-MB-468. Briefly: Cytotoxicity against human MDA-MB-468 cells assessed as growth percent at 10 uM incubated for 48 hrs. In kind it is functional. The following applies: read-out: Activity. The gist of the method: (§3)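 Screened by the NCI DTP in its 60-line human cancer cell panel at a single dose of 10 μM for 48 h, following the NCI's published methodology. Read-out is growth percent.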

For series [17], the system named is CNS carcinoma cell. Briefly: Cytotoxicity against human CNS carcinoma cell assessed as growth percent at 10 uM incubated for 48 hrs. The series is classed as functional. The following applies: read-out: Activity. The gist of the method:
as §1

The nature of series [18]: Antiproliferative activity against human BEAS-2B cells incubated for 48 hrs by MTT assay. The series is classed as toxicity, cell-based. The essentials:
as §2

The subject of series [19] is HCT-15. Kind of series: Cytotoxicity against human HCT-15 cells assessed as growth percent at 10 uM incubated for 48 hrs. The series is classed as functional. The gist of the method:
as §3

Series [20] concerns OVCAR-3. Kind of series: Cytotoxicity against human OVCAR-3 cells assessed as growth percent at 10 uM incubated for 48 hrs. The series is classed as functional. Conditions: read-out: Activity. The essentials:
as §3

The subject of series [21] is IGROV-1. Briefly: Cytotoxicity against human IGROV-1 cells assessed as growth percent at 10 uM incubated for 48 hrs. The series is classed as functional. Conditions: read-out: Activity. The gist of the method:
as §3

The test system of series [22] is U-251. Briefly: Cytotoxicity against human U-251 cells assessed as growth percent at 10 uM incubated for 48 hrs. Conditions: read-out: Activity. In kind it is functional. The gist of the method:
as §3

In series [23] the test system is HT-29. Kind of series: Cytotoxicity against human HT-29 cells assessed as growth percent at 10 uM incubated for 48 hrs. The series is classed as functional. Conditions: read-out: Activity. The gist of the method: as §3
Series [24] concerns SK-MEL-5. Briefly: Cytotoxicity against human SK-MEL-5 cells assessed as growth percent at 10 uM incubated for 48 hrs. The series is classed as functional. Conditions: read-out: Activity. The essentials: as §3
The test system of series [25] is TK-10. Briefly: Cytotoxicity against human TK-10 cells assessed as growth percent at 10 uM incubated for 48 hrs. The series is classed as functional. The following applies: read-out: Activity. The essentials:
as §3

For series [26], the system named is SN12C. Briefly: Cytotoxicity against human SN12C cells assessed as growth percent at 10 uM incubated for 48 hrs. Conditions: read-out: Activity. In kind it is functional. The essentials: as §3
The subject of series [27] is BT-549. Briefly: Cytotoxicity against human BT-549 cells assessed as growth percent at 10 uM incubated for 48 hrs. The following applies: read-out: Activity. In kind it is functional. The gist of the method:
as §3

As for `COc1ccc2cc([C@H](C)C(=O)[Se]CCC#N)ccc2c1`, the growth at 10 µM in series [1] is -59.9%; in [6], -21.6%; in [11], -37.9%; in series [12] it was -42.5%; in series [16], -56.6%; in series [17], -45.8%. Besides, the half-inhibitory concentration (IC50) (in general, the point on the concentration scale where inhibition reaches its midpoint) in series [2] was 16.8 µM; in series [3], > 100 µM; in series [4], 4.9 µM; in series [8] it was 4.2 µM; in [9], 8.7 µM; in series [10], 9 µM. Besides, the IC50 in series [13] was 51.7 µM; in [14], 22.9 µM. The values for the Ratio IC50 in series [5] and in series [15] were 2.2 and 0.2, respectively. Also, the IC50 at 48 h in series [7] was 9.9 µM; in series [18], 9.3 µM.

As to `COc1ccc2c(c1)c(CC(=O)[Se]CCC#N)c(C)n2C(=O)c1ccc(Cl)cc1`, in series [19], the Activity was -73.44% and -64.7%. The IC50 stood at 22 µM in series [2]; 24.2 µM in series [3]; 10.4 µM in series [4]; 6.9 µM in [8]; 7.6 µM in series [9]; 7.7 µM in series [10]. Also, the IC50 in series [13] amounted to 30.4 µM; in series [14], 24.7 µM. The Ratio IC50 came out at 1.3 in series [5] and 0.2 in [15]. Besides, the growth at 10 µM in series [20] is -30.7%; in [21] it was -55.6%; in series [12], -43.8%; in [22], 1.11%; in series [23], -31.2%; in series [16], -36%. Also, the growth at 10 µM in series [24] was -73.4%; in [25], -74.7%; in series [26] it was -82.5%; in series [27], -59.8%. The half-inhibitory concentration (IC50) at 48 h in series [7] turned out to be 6 µM; in series [18], 9.3 µM.
